Usually Ki stands for a dissociation constant, usually derived from enzyme kinetics or from competition with a known ligand. Lower therefore signals a stronger hold on the target. A word on the EC50: it is the concentration that produces a half-maximal response. As a reminder, the Emax is the greatest response seen or fitted, relative to the assay's reference. One may read the IC50 as the midpoint of a concentration-inhibition curve. Usually Kd stands for the free concentration of one partner at which half of the binding sites on the other are occupied at equilibrium, for simple one-to-one binding.

The target of assay [1] is T1, Muscarinic acetylcholine receptor M1 (Homo sapiens, UniProt P11229).
T1 sequence (P11229 whole entry): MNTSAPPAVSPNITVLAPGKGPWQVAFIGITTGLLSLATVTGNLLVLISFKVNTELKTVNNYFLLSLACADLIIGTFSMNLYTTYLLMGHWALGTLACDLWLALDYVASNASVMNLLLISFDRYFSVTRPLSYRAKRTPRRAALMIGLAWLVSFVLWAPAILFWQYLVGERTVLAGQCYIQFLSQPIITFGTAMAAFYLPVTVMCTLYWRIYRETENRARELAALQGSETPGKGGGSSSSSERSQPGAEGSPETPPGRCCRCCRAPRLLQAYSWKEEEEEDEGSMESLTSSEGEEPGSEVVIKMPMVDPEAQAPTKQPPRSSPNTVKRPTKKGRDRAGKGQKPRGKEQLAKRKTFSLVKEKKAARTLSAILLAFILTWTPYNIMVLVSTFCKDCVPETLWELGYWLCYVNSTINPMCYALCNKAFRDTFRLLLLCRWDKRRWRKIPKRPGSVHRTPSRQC
Format: cell-based, HEK293.

Assay [2] concerns the target T2, Muscarinic acetylcholine receptor M1 (Homo sapiens) (UniProt P11229).
T2 sequence (whole entry): T1 sequence (P11229 whole entry)
The note with it: HEK293.

Assay [3] concerns the target T2, Muscarinic acetylcholine receptor M1 (Homo sapiens). To be noted: HEK293, 200 nM.
Assay [4] concerns the target T1, Muscarinic acetylcholine receptor M1. As to the kind of experiment: Partial agonist activity at human full length M1 receptor expressed in HEK293 cells assessed as induction of calcium response by fluorescence assay. The assay is classed as functional, cell-based. In a few lines: (§1)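 Stably transfected HEK293 cells (hygromycin-selected) were loaded with 5 μM Indo-1 AM for 45 min at 37 °C, then suspended at 10⁶ cells/mL in Hepes buffer with BSA. […] EC50 and Emax are mean ± SD of two determinations.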

Assay [5] shares this target. As to the kind of experiment: Partial agonist activity at EGFP-fused human M1 receptor N-terminal truncated at 11 residues expressed in HEK293 cells assessed as induction of calcium response by fluorescence assay. Format: functional, cell-based. In a few lines:
as §1

In assay [6] the target is T2, Muscarinic acetylcholine receptor M1 (Homo sapiens). To be noted: HEK293, 10 uM.
Assay [7] concerns the target T1, Muscarinic acetylcholine receptor M1. As to the kind of experiment: Displacement of [3H]NMS from EGFP-fused human M1 receptor N-terminal truncated at 17 residues expressed in HEK293 cells after 22 hrs by liquid scintillation counting. The assay is classed as cell-based. On the technique in general: Loss of bound radioactivity is the signal in a displacement assay; it reports binding, not function.

The target in assay [8] is T2, Muscarinic acetylcholine receptor M1 (Homo sapiens). To be noted: HEK293, 10 uM. The source holds these as a separate data set.
Assay [9] addresses T1, Muscarinic acetylcholine receptor M1. As to the kind of experiment: Partial agonist activity at EGFP-fused human full length M1 receptor expressed in HEK293 cells assessed as induction of calcium response by fluorescence assay. Format: functional, cell-based. In a few lines:
as §1

Assay [10] shares this target. As to the kind of experiment: Partial agonist activity at EGFP-fused human M1 receptor N-terminal truncated at 17 residues expressed in HEK293 cells assessed as induction of calcium response by fluorescence assay. Format: functional, cell-based. In a few lines: as §1
Assay [11] concerns the target T2, Muscarinic acetylcholine receptor M1 (Homo sapiens). As to the kind of experiment: Partial agonist activity at EGFP-fused human M1 receptor N-terminal truncated at 17 residues expressed in HEK293 cells assessed as inhibition of carbachol induced calcium response at 1 uM by fluorescence assay relative to control. The assay is classed as functional, cell-based.
Assay [12] has the same target. Put plainly: Allosteric modulation of EGFP-fused human M1 receptor N-terminal truncated at 17 residues expressed in HEK293 cells after 4 hrs by FRET assay in presence of para-LRB-AC42. Format: cell-based. In a few lines:
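EGFP emission was read at 510 nm with excitation at 470 nm. Specific signal was the difference from 20 μM atropine. Kx and α came from an allosteric model fit, with three or more independent runs done in duplicate.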

Assay [13] has the same target. As to the kind of experiment: (§2) Antagonist activity at EGFP-fused human M1 receptor N-terminal truncated at 17 residues expressed in HEK293 cells assessed as inhibition of carbachol induced calcium response by fluorescence assay. The assay is classed as functional, cell-based.
Assay [14] concerns the target T1, Muscarinic acetylcholine receptor M1. The description is as §2. Format: functional, cell-based.
In assay [15] the target is Muscarinic acetylcholine receptor M3 (Homo sapiens) (UniProt P20309). Put plainly: Antagonist activity at human M3 receptor in HEK293 cells assessed as inhibition of 20 uM carbachol induced calcium response at 10 uM by fluorescence assay. Format: functional, cell-based. In a few lines:
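Nontransfected HEK cells (endogenous M3) loaded with 5 μM Indo-1 AM, 45 min, 37 °C, trypsin/EDTA harvested, suspended at 10⁶ cells/mL in Hepes buffer with 1 mg/mL BSA. Calcium read at 37 °C as 400 nm emission (338 nm excitation), peak normalized to 20 μM digitonin maximum.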

In assay [16] the target is T1, Muscarinic acetylcholine receptor M1. Put plainly: Displacement of [3H]NMS from EGFP-fused human M1 receptor N-terminal truncated at 17 residues expressed in HEK293 cells assessed as reduction of [3H]NMS dissociation rate after 22 hrs by liquid scintillation counting. The assay is classed as cell-based.
The target of assay [17] is T2, Muscarinic acetylcholine receptor M1 (Homo sapiens). Put plainly: Binding affinity to EGFP-fused human M1 receptor N-terminal truncated at 17 residues expressed in HEK293 cells assessed as maximal amplitude after 4 hrs by FRET assay. The assay is classed as cell-based. In a few lines: (§3)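 EGFP emission was read at 510 nm; specific binding is atropine-sensitive fluorescence extinction. Kd, maximal FRET amplitude and Ki/Kx/α come from Hill or competitive/allosteric fits, mean ± SE, n≥3.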

Assay [18] addresses T1, Muscarinic acetylcholine receptor M1. Put plainly: Binding affinity to EGFP-fused human M1 receptor N-terminal truncated at 17 residues expressed in HEK293 cells after 4 hrs by FRET assay. Format: cell-based. In a few lines: as §3
Assay [19] concerns the target T2, Muscarinic acetylcholine receptor M1 (Homo sapiens). Put plainly: Partial agonist activity at EGFP-fused human M1 receptor N-terminal truncated at 17 residues expressed in HEK293 cells assessed as inhibition of carbachol induced calcium response at […] by fluorescence assay. The assay is classed as functional, cell-based.

Active and inactive are the calls of the source. The calls are words filed in the database; no cut-off is given here.

Sequence of Muscarinic acetylcholine receptor M3 (Homo sapiens) (P20309 whole entry, looked up): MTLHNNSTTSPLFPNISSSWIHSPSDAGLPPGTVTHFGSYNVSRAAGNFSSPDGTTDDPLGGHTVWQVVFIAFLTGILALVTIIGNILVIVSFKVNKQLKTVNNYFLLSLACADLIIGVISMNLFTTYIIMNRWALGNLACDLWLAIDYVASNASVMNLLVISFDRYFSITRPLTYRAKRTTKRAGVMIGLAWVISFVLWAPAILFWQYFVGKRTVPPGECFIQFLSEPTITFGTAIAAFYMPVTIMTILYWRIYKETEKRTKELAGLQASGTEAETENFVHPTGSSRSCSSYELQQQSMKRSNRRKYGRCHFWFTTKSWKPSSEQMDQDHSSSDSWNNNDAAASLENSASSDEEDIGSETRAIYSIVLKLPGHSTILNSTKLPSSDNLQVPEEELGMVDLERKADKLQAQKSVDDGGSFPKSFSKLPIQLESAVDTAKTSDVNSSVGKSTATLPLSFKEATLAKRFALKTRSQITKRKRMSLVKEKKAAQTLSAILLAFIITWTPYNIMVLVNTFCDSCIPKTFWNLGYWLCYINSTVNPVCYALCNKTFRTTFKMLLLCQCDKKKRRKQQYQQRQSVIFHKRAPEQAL

Compound `COc1cc2c(cc1OC)[C@@]13CCN4CC5=CCO[C@H]6CC(=O)N2[C@H]1[C@H]6[C@H]5C[C@H]43` [BRUCINE] showed a Ki in [1] of 44.7 µM. Moreover, the pKx in assay [2] came out at 4.59.
`CCCCC1CCN(CCCC(=O)c2ccccc2C)CC1`: the inhibition entry in assay [3], in [6] and in assay [8] was “inactive” each time. Moreover, the Ki was 0.891 µM in assay [1] and 1.74 µM in assay [7]. Moreover, the EC50 in assay [4] stood at 0.74 µM; in assay [5], 0.72 µM; in [9] it was 0.21 µM; in assay [10], 0.45 µM.
On to `CCN(CC)c1ccc2c(-c3ccc(S(=O)(=O)[O-])cc3S(=O)(=O)NCCCCCC3CCN(CCCC(=O)c4ccccc4C)CC3)c3ccc(=[N+](CC)CC)cc-3oc2c1`, for which the Emax in [11] was determined as 20%.
On to `Clc1ccc2c(c1)N=C(N1CCNCC1)c1ccccc1N2` [N-DESMETHYLCLOZAPINE], for which the Ki in [7] is 0.0603 µM. Moreover, in assay [12], the pKx turned out to be 6.92.
As for `Cc1ccccc1C(=O)CCCN1CCC(CCCCCN)CC1`, the figures for the Ki in [1] and in [7] were 1.29 µM and 1.95 µM, respectively. For the same compound, the inhibition result in [13] is “Dose-dependent effect”. Moreover, in assay [14], the IC50 was determined as 3.7 µM. In [15], the inhibition entry was “inactive”.
As for `CCN(CC)c1ccc2c(-c3ccc(S(=O)(=O)NCCCCCC4CCN(CCCC(=O)c5ccccc5C)CC4)cc3S(=O)(=O)[O-])c3ccc(=[N+](CC)CC)cc-3oc2c1`, the EC50 in assay [16] is 25.1 µM. Also, in assay [17], the Activity worked out at 26.5%. This compound also gave a Ki in assay [7] of 1 µM. The same compound gave a Kd in assay [18] of 0.794 µM. The inhibition result in [13] was “Dose-dependent effect”. Further, in [14], the IC50 was 0.3 µM. In assay [15], the inhibition entry was “inactive”.
For the compound `CCN(CC)c1ccc2c(-c3ccc(S(=O)(=O)O)cc3S(=O)(=O)[O-])c3ccc(=[N+](CC)CC)cc-3oc2c1`, the outcome in [19] was inactive. For the same compound, in assay [7], the Ki is > 1000 µM.
For the compound `C#C[C@]1(O)CC[C@H]2[C@@H]3CC[C@H]4Cc5nc6nc7ccccc7n6cc5C[C@]4(C)[C@H]3CC[C@@]21C`, the pKx in assay [12] came to 5.03.

(Values after ChEMBL document CHEMBL2203158, “Fluorescent derivatives of AC-42 to probe bitopic orthosteric/allosteric binding mechanisms on muscarinic M1 receptors” (J Med Chem, 2012).)
